Data taken from ChEMBL document CHEMBL4699430, “Continuous flow synthesis of lipophilic cations derived from benzoic acid as new cytotoxic chemical entities in human head and neck carcinoma cell lines” (RSC Med Chem, 2020).
Activity calls are given as the source filed them. The rule behind the calls is not given here.

Key:
[1] = system: CAL-27; assay: Induction of mitochondrial uncoupling in human CAL-27 cells assessed as oxygen consumption rate measured by Clark-type oxygen electrode method; settings: Mitochondria, dose microM 10-50
How it was run: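 Polarographic Clark-electrode assay on 5 × 10^6 trypsinised Cal-27 cells (cultured to 80% confluence). Cells held in 0.6 mL PBS, pH 7.4, at 25 °C with 8.3 mM L-glutamine. Respiration first inhibited with 2.5 μg/mL oligomycin, then compound added at increasing concentrations. OCR compared with full uncoupling by 0.133 μM CCCP.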

[2] = system: CAL-27; assay: Induction of mitochondrial membrane potential loss in human CAL-27 cells at 2.5 to 30 uM by flow cytometry; settings: dose microM 2.5-30
[3] = system: HEp-2; assay: Induction of mitochondrial membrane potential loss in human Hep-2 cells at 2.5 to 30 uM by flow cytometry; settings: dose microM 2.5-30
[4] = system: CAL-27; assay: Induction of apoptosis in human CAL-27 cells at 2.5 uM incubated for 48 hrs by annexin-V FITC and PI staining based flow cytometric analysis; type: functional, cell-based
How it was run: (§1)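 Cells at 1 × 10^5 per mL exposed to 2.5 μM compound for 48 h at 37 °C in 5% CO2, with 10 μM staurosporine as positive control. Cells stained 5 min at room temperature with annexin V-FITC (488/530) and PI (488/575) in binding buffer; 10 000 events recorded by flow cytometry. Mean ± SD of at least three experiments; ANOVA with Bonferroni post-test.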

[5] = Selectivity index, ratio of IC50 for human OKF-6/TERT cells to IC50 for human HEp-2 cells after 48 hrs by MTT assay; type: toxicity; settings: OKF-6/TERT cells versus HEp-2 cells
How it was run: (§2)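 Selectivity index at 48 h is the ratio of the OKF-6/TERT IC50 to the tumour-line IC50. Each IC50 comes from a sigmoidal, variable-slope dose–response curve of the MTT viability assay (1 × 10^4 cells per well, 48 h exposure, absorbance at 570 nm).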

[6] = Cytotoxicity against human OKF-6/TERT cells assessed as reduction in cell viability measured after 48 hrs by MTT assay; type: cell-based; settings: OKF6, 48 h
How it was run: (§3)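 Cells seeded at 1 × 10^4 per well and left 24 h, then exposed to increasing concentrations for 24, 48 or 72 h. After two PBS washes, 0.5 mg/mL MTT applied for 2 h. Formazan dissolved in DMSO and absorbance read at 570 nm. IC50 taken from a variable-slope dose–response curve.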

[7] = Selectivity index, ratio of IC50 for human OKF-6/TERT cells to IC50 for human CAL27 cells after 48 hrs by MTT assay; type: toxicity; settings: OKF-6/TERT cells versus CAL27 cells, read-out: Ratio IC50; how it was run: as §2
[8] = system: CAL-27; assay: Anticlonogenic activity against human CAL-27 cells assessed as reduction in colony formation incubated for 24 hrs followed supplementation with fresh medium without compound measured after 120 hrs by colony formation assay; type: functional, cell-based
How it was run: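 Cal-27 cells, 1 × 10^3 per well, grown 24 h at 37 °C in 5% CO2, then exposed 24 h to a range of concentrations. Medium then replaced with compound-free medium and growth continued 120 h. Colonies stained 30 min with crystal violet (0.5% in methanol), photographed and counted. Three independent experiments; ANOVA with Bonferroni post-test.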

[9] = system: CAL-27; assay: Cytotoxicity against human CAL-27 cells assessed as reduction in cell viability measured after 48 hrs by MTT assay; type: functional, cell-based; settings: CAL-27, 48 h; how it was run: as §3
[10] = system: HEp-2; assay: Cytotoxicity against human HEp-2 cells assessed as reduction in cell viability measured after 48 hrs by MTT assay; type: functional, cell-based; settings: HEp-2, 48 h; how it was run: as §3
[11] = system: HEp-2; assay: Decrease in intracellular ATP levels in human Hep-2 cells at 10 to 50 uM incubated for 4 hrs by CellTiter-Glo luminescence assay; settings: dose microM 10-50, time 4.0 hrs
[12] = system: HEp-2; assay: Induction of apoptosis in human Hep-2 cells at 2.5 uM incubated for 48 hrs by annexin-V FITC and PI staining based flow cytometric analysis; type: functional, cell-based; how it was run: as §1
[13] = Selectivity index, ratio of IC50 for human OKF-6/TERT cells to IC50 for human SCC-15 cells after 48 hrs by MTT assay; type: toxicity; settings: OKF-6/TERT cells versus SCC-15 cells; how it was run: as §2
[14] = system: SCC-15; assay: Cytotoxicity against human SCC-15 cells assessed as reduction in cell viability measured after 48 hrs by MTT assay; type: functional, cell-based; settings: SCC-15, 48 h; how it was run: as §3
[15] = system: CAL-27; assay: Induction of apoptosis in human CAL-27 cells assessed as increase in caspase 3 activity at 2.5 to 5 uM incubated for 24 hrs by flow cytometry; type: functional, cell-based; settings: dose 2.5 µM
How it was run: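 Cal-27 cells seeded at 5 × 10^5 per well and grown 24 h at 37 °C, then exposed to two concentrations for 24 h. Cells fixed and permeabilised 30 min at 4 °C in the dark, stained 30 min with PE anti-active caspase-3 antibody, and read by flow cytometry at 488 ex/617 em.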

[16] = system: CAL-27; assay: Uncoupling of mitochondrial oxidative phosphorylation in human CAL-27 cells assessed as increase in oxygen consumption rate by Clark electrode based assay; settings: Mitochondria
[17] = system: CAL-27; assay: Decrease in intracellular ATP levels in human CAL-27 cells at 10 to 50 uM incubated for 4 hrs by CellTiter-Glo luminescent assay; settings: dose microM 10-50, time 4.0 hrs

SMILES | Activity [1] | Activity [2] | Activity [3] | Activity [4] | selectivity ratio at 48 h ([5]; read-out: Ratio IC50) | IC50 [6] | selectivity ratio at 48 h [7] | Activity [8] | IC50 [9] | IC50 [10] | Activity [11] | Activity [12] | selectivity ratio at 48 h ([13]; read-out: Ratio IC50) | IC50 [14] | Activity [15] | Activity [16] | Activity [17] | selectivity ratio at 48 h [5] | selectivity ratio at 48 h [13]
O=C(OCCCCCCCCCC[P+](c1ccccc1)(c1ccccc1)c1ccccc1)c1cc(O)c(O)c(O)c1 | Dose-dependent effect | Active | Active | Active | 1 | 13.1 µM | 3.8 | Dose-dependent effect | 3.4 µM | 12.5 µM | Active | Active | 4.4 | 3 µM | Active | Active | – | – | –
O=C(OCCCCCCCCCC[P+](c1ccccc1)(c1ccccc1)c1ccccc1)c1ccccc1O | Dose-dependent effect | Active | Active | Active | 3 | 12.7 µM | 5.5 | Dose-dependent effect | 2.3 µM | 4.28 µM | Active | Active | 4 | 3.2 µM | Active | Active | – | – | –
O=C(OCCCCCCCCCC[P+](c1ccccc1)(c1ccccc1)c1ccccc1)c1cc(O)ccc1O | Dose-dependent effect | Active | Active | Active | 2.3 | 13.2 µM | 6 | Dose-dependent effect | 2.2 µM | 5.66 µM | Active | Active | 4.9 | 2.7 µM | Active | – | Active | – | –
O=C(OCCCCCCCCCC[P+](c1ccccc1)(c1ccccc1)c1ccccc1)c1cccc(O)c1O | Dose-dependent effect | Active | Active | Active | – | 7.5 µM | 4.7 | Dose-dependent effect | 1.6 µM | 8.28 µM | Active | Active | – | 2.9 µM | Active | – | Active | 2.3 | 4.9
